Converted amounts (≈) assume the structure as drawn.
How the values were obtained:
[1] = Growth inhibition of human A172 cells after 6 days; assay type: functional, cell-based; details: a 172
[2] = Cytotoxicity against human A172 cells after 6 days; assay type: functional, cell-based, A 172
Summary of the method: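 A172 glioma cells in high-glucose DMEM with 10% heat-inactivated FBS and penicillin/streptomycin, seeded at 5 × 10^3 cells/mL (1 mL/well). After 24 h, alkaloids were added from fresh 1 mg/mL DMSO stocks (final DMSO ≤0.5%; controls DMSO-matched). Total cell number counted by particle counter after 6 days. IC50 (50% inhibition vs untreated) taken from dose–response curves; mean ± SD, ≥3 independent experiments.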

[3] = Homo sapiens, A 172, 144 h, read-out: IC50

Q: Which relative cell growth [1] does the source give for `C=C1[C@@H](OC(C)=O)[C@]23C[C@@H]1[C@@H](O)C[C@H]2[C@@]12C4C3C[C@@H]1[C@@]1(C)CC[C@H]2OC1N4CC` [DEHYDROLUCIDUSCULINE] here?
A: 1.18

Q: What about the IC50 [2, 3] of the same compound?
A: > 5 µg/mL

Q: For `C=C1[C@H]2C[C@H]3C4N5C[C@]6(C)CCC[C@]47[C@H]([C@H]2OC(=O)c2cccc(C(F)(F)F)c2)C3(C[C@]5(O)[C@H]67)[C@@H]1O`, which relative cell growth [1] is on record?
A: 0.58

Q: With `CCN1C[C@]2(COC)CC[C@H](OC)[C@]34C1[C@@](O)([C@@H](OC)[C@H]23)[C@@]1(O)C[C@H](OC)[C@H]2C[C@@H]4[C@@H]1[C@H]2OC(C)=O` as the compound, how does the relative cell growth [1] read?
A: 0.99

Q: With `C=C1[C@H]2C[C@H]3C4N5C[C@]6(C)CCC[C@]47[C@H]([C@H]2O)C3(C[C@]5(OC(=O)/C=C/c2ccccc2)[C@H]67)[C@@H]1O` as the compound, how does the relative cell growth [1] read?
A: 0.97

Q: Which relative cell growth [1] does the source give for `C=C1[C@H]2C[C@H]3C4N5C[C@]6(C)CCC[C@]47[C@H]([C@H]2O)C3(C[C@]5(OC(=O)c2cccc(C(F)(F)F)c2)[C@H]67)[C@@H]1O` here?
A: 1.04

Q: Which relative cell growth [1] does the source give for `COC[C@]12CC[C@H](O)[C@]34C(NC1)[C@@](O)([C@@H](OC)[C@H]23)[C@@]1(O)C[C@H](OC)[C@H]2C[C@@H]4[C@@H]1[C@H]2OC` here?
A: 0.93

Q: With `CCN1C[C@]2(COC)CC[C@H](O)[C@]34C1[C@@](O)([C@@H](OC)[C@H]23)[C@@]1(O)C[C@H](OC)[C@H]2C[C@@H]4[C@@H]1[C@H]2OC(C)=O` as the compound, how does the relative cell growth [1] read?
A: 1.11

Q: With `C=C1[C@@H](O)[C@]23C[C@@H]1[C@@H](OC(=O)c1ccccc1)C[C@H]2[C@@]12C4C3C[C@@H]1[C@@](C)(CC[C@H]2O)CN4CC` as the compound, how does the relative cell growth [1] read?
A: 0.82

Q: With `COC[C@]12CC[C@H]3OC1NC1[C@@]34[C@@H]3C[C@H]5[C@H](O)[C@@H]3[C@](O)(C[C@@H]5OC)[C@]1(O)[C@@H](OC)[C@H]24` as the compound, how does the relative cell growth [1] read?
A: 1.04

Q: Which relative cell growth [1] does the source give for `C=C1[C@@H](O)[C@]23C[C@@H]1[C@@H](OC(=O)c1ccc(OC)c(OC)c1)C[C@H]2[C@@]12C4C3C[C@@H]1[C@@](C)(CC[C@H]2O)CN4CC` here?
A: 0.97

Q: With `C=C1[C@@H](OC(C)=O)[C@]23C[C@@H]1[C@@H](OC(C)=O)C[C@H]2[C@@]12C4C3C[C@@H]1[C@@](C)(CC[C@H]2OC(C)=O)CN4CC` as the compound, how does the relative cell growth [1] read?
A: 1.02

Q: And the IC50 [2, 3]?
A: > 5 µg/mL

Q: With `C=C1[C@H]2C[C@H]3C4N5C[C@]6(C)CCC[C@]47[C@H]([C@H]2OC(=O)c2ccccc2)C3(C[C@]5(OC(=O)c2ccccc2)[C@H]67)[C@@H]1O` as the compound, how does the relative cell growth [1] read?
A: 0.76

Q: And the IC50 ([2]; a 172)?
A: 1.3 µg/mL (≈ 2.42 µM)

Q: Which relative cell growth [1] does the source give for `COC[C@@]12CC[C@H](OC)[C@]34C(C([C@H](OC)[C@H]13)[C@]1(OC(C)=O)[C@H]3[C@@H](OC(=O)c5ccccc5)[C@](O)(C[C@H]34)[C@@H](OC)[C@@H]1O)N(C)C2` [HYPACONITINE] here?
A: 1.08

Q: Which relative cell growth [1] does the source give for `COC[C@]12CC[C@H]3OC1NC1[C@@]34[C@@H]3C[C@H]5[C@H](OC)[C@@H]3[C@](O)(C[C@@H]5OC)[C@]1(O)[C@@H](OC)[C@H]24` here?
A: 1.14

Q: With `C=C1[C@H]2C[C@H]3C4N5C[C@]6(C)CCC[C@]47[C@H]([C@H]2O)C3(C[C@]5(O)[C@H]67)[C@@H]1O` [PSEUDOKOBUSINE] as the compound, how does the relative cell growth [1] read?
A: 0.84

Q: What about the IC50 [2, 3] of the same compound?
A: > 5 µg/mL

Q: For `CC(=O)O[C@H]1C[C@H]2C3C4C[C@@H]5[C@@]6(C)CC[C@H](OC(C)=O)[C@@]5(C4N(C)C6)[C@@H]3[C@H]1[C@@]1(CO1)[C@H]2O` (some centres not stated) [YESOXINE], which relative cell growth [1] is on record?
A: 1.01

Q: What about the IC50 [2, 3] of the same compound?
A: > 5 µg/mL

Q: For `CCN1C[C@]2(COC)[C@H](O)C[C@H](OC)[C@]34C1C([C@H](OC)[C@H]23)[C@]1(OC)[C@H]2[C@@H](OC(=O)c3ccc(OC)cc3)[C@](O)(C[C@H]24)[C@@H](OC)[C@@H]1O` [ALJESACONITINE A], which relative cell growth [1] is on record?
A: 0.93

Q: What does the source list for `C=C1[C@H]2C[C@H]3C4N5C[C@]6(C)CCC[C@]47[C@H]([C@H]2O)C3(C[C@]5(OC(=O)c2ccc(OC)c(OC)c2)[C@H]67)[C@@H]1O`?
A: relative cell growth [1]: 0.84; IC50 [2, 3]: 3.7 µg/mL (≈ 7.5 µM)

Q: For `C=C1[C@@H](O)[C@]23C[C@@H]1[C@@H](OC(=O)c1ccc(OC)cc1)C[C@H]2[C@@]12C4C3C[C@@H]1[C@@](C)(CC[C@H]2O)CN4CC`, which relative cell growth [1] is on record?
A: 0.84

Q: For `COC[C@]12CN(C)C3C4[C@H](OC)[C@H]1[C@@]3([C@@H](OC)C[C@H]2O)[C@@H]1C[C@@]2(O)[C@H](OC(=O)c3ccccc3)[C@@H]1[C@]4(OC)[C@@H](O)[C@@H]2OC` [HOKBUSINE A], which relative cell growth [1] is on record?
A: 1.03

Q: What does the source list for `C=C1[C@H]2C[C@H]3C4N5C[C@]6(C)CCC[C@]47[C@H]([C@H]2OC(=O)/C=C/c2ccccc2)C3(C[C@]5(O)[C@H]67)[C@@H]1O`?
A: relative cell growth [1]: 0.49; IC50 [2, 3]: 0.89 µg/mL (≈ 1.94 µM)

Q: For `CCN1C[C@]2(C)CC[C@H](OC)[C@@]34C1[C@@]1(OCO[C@@]15C[C@H](OC)[C@H]1C[C@@H]3[C@@H]5[C@H]1O)[C@@H](O)[C@H]24` [DELPHELINE], which relative cell growth [1] is on record?
A: 1.1

Q: What does the source list for `C=C1[C@H]2C[C@H]3C4N5C[C@]6(C)CCC[C@]47[C@H]([C@H]2O)C3(CC5[C@H]67)[C@@H]1O` [KOBUSINE]?
A: relative cell growth [1]: 0.76; IC50 [2, 3]: > 5 µg/mL

Q: For `C=C1[C@H]2C[C@H]3C4N5C[C@]6(C)CCC[C@]47[C@H]([C@H]2O)C3(C[C@]5(OC(=O)c2ccccc2)[C@H]67)[C@@H]1O`, which relative cell growth [1] is on record?
A: 0.93

Q: For `C=C1[C@@H](O)[C@]23C[C@@H]1[C@@H](OC(C)=O)C[C@H]2[C@@]12C4C3C[C@@H]1[C@@](C)(CC[C@H]2O)CN4CC`, which relative cell growth [1] is on record?
A: 0.66

Q: And the IC50 [2, 3]?
A: 5.6 µg/mL (≈ 13.9 µM)

Q: With `C=C1[C@H]2C[C@H]3C4N(Cc5ccccc5)C[C@]5(C)CCC[C@]46[C@H]([C@H]2O)C3(CC(=O)[C@H]56)[C@@H]1O` (some centres not stated) as the compound, how does the relative cell growth [1] read?
A: 1.01

Q: Which results are given for `C=C1[C@H]2C[C@H]3C4N5C[C@]6(C)CCC[C@]47[C@H]([C@H]2OC(=O)c2ccc(OC)c(OC)c2)C3(C[C@]5(O)[C@H]67)[C@@H]1O`?
A: relative cell growth [1]: 0.47; IC50 [2, 3]: 1.2 µg/mL (≈ 2.43 µM)

Q: Which relative cell growth [1] does the source give for `C=C1[C@H]2C[C@H]3C4N5C[C@]6(C)CCC[C@]47[C@H]([C@H]2O)C3(C[C@]5(O)[C@H]67)[C@@H]1OC(=O)c1ccc(OC)c(OC)c1` here?
A: 0.97

Q: And the IC50 [2, 3]?
A: 2.9 µg/mL (≈ 5.88 µM)

Q: What does the source list for `C=C1[C@H]2C[C@H]3C4N(Cc5ccccc5)C[C@]5(C)CCC[C@]46[C@H]([C@H]2O)C3(CC(=O)[C@H]56)[C@@H]1OCc1ccccc1` (some centres not stated)?
A: relative cell growth [1]: 1.04; IC50 [2, 3]: > 5 µg/mL

Q: What does the source list for `C=C1[C@H]2C[C@H]3C4N5C[C@]6(C)CCC[C@]47[C@H]([C@H]2OC(=O)c2ccc([N+](=O)[O-])cc2)C3(C[C@]5(O)[C@H]67)[C@@H]1O`?
A: relative cell growth [1]: 0.22; IC50 [2, 3]: 1.5 µg/mL (≈ 3.13 µM)

Q: With `C=C1[C@H]2C[C@H]3C4N5C[C@]6(C)CCC[C@]47[C@H]([C@H]2O)C3(C[C@]5(OC(=O)c2ccc(OC)cc2)[C@H]67)[C@@H]1O` as the compound, how does the relative cell growth [1] read?
A: 0.99

Q: For `COC[C@]12CC[C@H](O)[C@]34C(NC1)[C@@](O)([C@@H](OC)[C@H]23)[C@@]1(O)C[C@H](OC)[C@H]2C[C@@H]4[C@@H]1[C@H]2O`, which relative cell growth [1] is on record?
A: 0.9

Q: With `CCN1C[C@]2(COC)CC[C@H](OC)[C@]34C1C([C@H](OC)[C@H]23)[C@]1(OC(C)=O)[C@H]2[C@@H](OC(=O)c3ccccc3)[C@](O)(C[C@H]24)[C@@H](OC)[C@@H]1O` [DEOXYACONITINE] as the compound, how does the relative cell growth [1] read?
A: 0.99

Q: What does the source list for `C=C1[C@H]2C[C@H]3C4N5C[C@]6(C)CCC[C@]47[C@H]([C@H]2OC(=O)c2ccc(OC)cc2)C3(C[C@]5(O)[C@H]67)[C@@H]1O`?
A: relative cell growth [1]: 0.23; IC50 [2, 3]: 1.3 µg/mL (≈ 2.8 µM)

Q: Which relative cell growth [1] does the source give for `C=C1[C@H]2C[C@H]3C4N5C[C@]6(C)CCC[C@]47[C@H]([C@H]2OC(=O)c2cccc(C(F)(F)F)c2)C3(CC5[C@H]67)[C@@H]1O` here?
A: 0.6

Q: Which relative cell growth [1] does the source give for `C=C1[C@H]2C[C@H]3C4N5C[C@]6(C)CCC[C@]47[C@H]([C@H]2O)C3(C[C@]5(OC(=O)c2ccc([N+](=O)[O-])cc2)[C@H]67)[C@@H]1O` here?
A: 0.96

Q: With `CCN1C[C@]2(COC)CC[C@H](OC)[C@]34C1C([C@H](OC)[C@H]23)[C@]1(OC(C)=O)[C@H]2[C@@H](OC(=O)c3ccc(OC)cc3)[C@](O)(C[C@H]24)[C@@H](OC)[C@@H]1O` [DEOXYJESACONITINE] as the compound, how does the relative cell growth [1] read?
A: 0.97

Q: For `C=C1[C@@H](OC(C)=O)[C@]23C[C@@H]1[C@@H](OC(C)=O)C[C@H]2[C@@]12C4C3C[C@@H]1[C@@](C)(CC[C@H]2O)CN4CC`, which relative cell growth [1] is on record?
A: 1.03
